Measurements reported in ChEMBL document CHEMBL1148736, “N-Acylthiadiazolines, a new class of liver X receptor agonists with selectivity for LXRbeta” (J Med Chem, 2007).
Activity calls are given as the source filed them. The calls are words filed in the database; no cut-off is given here.

How the values were obtained:
[1] = Bioavailability in C57BL/6 mouse at 20 mg/kg, po; type: ADME, organism-based; conditions: in vivo
Summary of the method: (§1)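 Mouse PK study, IV and PO; compound formulated at 2.5 mg/mL in PEG300/Tween 80 (4:1). IV dose 5 mpk (AUC, Cmax, clearance, Vss); oral dose 20 mpk (AUC, Cmax, bioavailability, t1/2).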

[2] = Cmax in C57BL/6 mouse at 5 mg/kg, iv; type: ADME, organism-based; set-up: dose 5 mg/kg, route intravenous; conditions: in vivo; summary of the method: as §1
[3] = Cmax in C57BL/6 mouse at 20 mg/kg, po; type: ADME, organism-based; set-up: dose 20 mg/kg, route oral; conditions: in vivo; summary of the method: as §1
[4] = biological target: T1, Oxysterols receptor LXR-alpha (Homo sapiens, UniProt Q13133); experiment: Agonist activity at GAL-linked human LXRalpha expressed in THP1 cells assessed as stimulation of coactivator recruitment by FRET assay; type: functional
T1 sequence (Q13133 whole entry): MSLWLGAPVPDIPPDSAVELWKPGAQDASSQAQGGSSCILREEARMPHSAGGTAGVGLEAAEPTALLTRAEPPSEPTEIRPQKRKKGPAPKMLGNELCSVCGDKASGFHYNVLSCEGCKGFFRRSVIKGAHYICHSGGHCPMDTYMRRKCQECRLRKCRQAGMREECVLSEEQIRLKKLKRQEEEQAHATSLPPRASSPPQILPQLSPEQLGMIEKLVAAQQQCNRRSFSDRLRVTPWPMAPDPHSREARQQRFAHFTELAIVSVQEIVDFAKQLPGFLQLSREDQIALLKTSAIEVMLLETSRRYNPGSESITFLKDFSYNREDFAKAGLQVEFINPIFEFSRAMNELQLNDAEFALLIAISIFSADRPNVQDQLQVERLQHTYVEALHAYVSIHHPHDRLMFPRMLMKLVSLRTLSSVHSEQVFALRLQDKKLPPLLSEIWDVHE
Summary of the method: (§2)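 Cell-free TR-FRET coactivator recruitment: 20 nM His-tagged hLXRα or hLXRβ, 300 nM biotinylated SRC-1 peptide, Eu-anti-His antibody, APC-streptavidin. 12-point curves from 20 µM; 1 h at 37 °C. Duplicate. %E = maximal coactivator recruitment relative to reference dual agonist in same experiment.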

THP-1 [5] = experiment: Increase in ABCA1 gene expression in THP1 cells at 10 uM relative to GW-3965; type: functional, Homo sapiens
Summary of the method: (§3)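 THP-1 cells differentiated with 40 ng/mL PMA for 1 day, then switched to RPMI with 2% lipoprotein-deficient FBS. Compound added 6 h later at 1 or 10 µM in DMSO, incubated 24 h. ABCA1 mRNA by one-step TaqMan qRT-PCR, triplicate, multiplexed with 36B4; fold induction vs DMSO, expressed relative to reference dual agonist.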

[6] = AUC in C57BL/6 mouse at 20 mg/kg, po; type: ADME, organism-based; set-up: dose 20 mg/kg, route oral; conditions: plasma; summary of the method: as §1
[7] = Half life in C57BL/6 mouse at 20 mg/kg, po; type: ADME, organism-based; set-up: dose 20 mg/kg, route oral; conditions: in vivo; summary of the method: as §1
[8] = biological target: T2, Oxysterols receptor LXR-beta (Homo sapiens) (UniProt P55055); experiment: Agonist activity at GAL-linked human LXRbeta expressed in THP1 cells assessed as stimulation of co-activator recruitment by FRET assay relative to GW-3965; type: functional; summary of the method: as §2
T2 sequence (whole entry): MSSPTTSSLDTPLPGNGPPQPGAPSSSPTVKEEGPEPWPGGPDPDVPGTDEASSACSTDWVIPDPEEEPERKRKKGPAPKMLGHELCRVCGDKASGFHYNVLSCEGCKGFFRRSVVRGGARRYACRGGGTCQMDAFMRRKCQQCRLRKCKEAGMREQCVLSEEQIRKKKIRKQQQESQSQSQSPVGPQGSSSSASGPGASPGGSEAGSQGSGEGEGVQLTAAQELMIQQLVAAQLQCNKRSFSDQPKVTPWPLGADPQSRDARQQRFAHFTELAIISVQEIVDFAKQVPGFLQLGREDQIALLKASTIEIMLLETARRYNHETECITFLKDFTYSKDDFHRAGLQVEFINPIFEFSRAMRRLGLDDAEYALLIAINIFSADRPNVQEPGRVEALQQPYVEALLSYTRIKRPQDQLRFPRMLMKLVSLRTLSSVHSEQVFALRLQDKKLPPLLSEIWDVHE

THP-1 [9] = experiment: Increase in ABCA1 gene expression in THP1 cells at 1 uM relative to GW-3965; type: functional, Homo sapiens; summary of the method: as §3
[10] = biological target: T3, Oxysterols receptor LXR-alpha (Homo sapiens) (UniProt Q13133); experiment: Agonist activity at GAL-linked human LXRalpha expressed in THP1 cells assessed as stimulation of co-activator recruitment by FRET assay relative to GW-3965; type: functional; summary of the method: as §2
T3 sequence (whole entry): T1 sequence (Q13133 whole entry)

[11] = AUC in C57BL/6 mouse at 5 mg/kg, iv; type: ADME, organism-based; set-up: dose 5 mg/kg, route intravenous; conditions: plasma; summary of the method: as §1
[12] = Clearance in C57BL/6 mouse at 5 mg/kg, iv; type: ADME, organism-based; set-up: dose 5 mg/kg, route intravenous; conditions: in vivo; summary of the method: as §1
[13] = Volume of distribution at steady state in C57BL/6 mouse at 5 mg/kg, iv; type: ADME, organism-based; set-up: dose 5 mg/kg, route intravenous; conditions: in vivo, read-out: Vss; summary of the method: as §1
Liver [14] = experiment: Effect on ABCA1 gene expression in C57BL/6 mouse liver; type: functional, tissue-based
Summary of the method: (§4)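 Male C57BL/6 mice, 10 weeks old, chow-fed, gavaged daily with vehicle or compound (20–200 mpk) for 3 days. Fasted overnight before the last dose; killed 3 h later. Tissue RNA analysed by TaqMan qRT-PCR.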

[15] = biological target: T4, Oxysterols receptor LXR-beta (Homo sapiens, UniProt P55055); experiment: Agonist activity at GAL-linked human LXRbeta expressed in THP1 cells assessed as stimulation of co-activator recruitment by FRET assay; type: functional; summary of the method: as §2
T4 sequence (P55055 whole entry): T2 sequence (whole entry)

Liver [16] = experiment: Effect on SREBP1c gene expression in C57BL/6 mouse liver; type: functional, tissue-based; summary of the method: as §4

- bioavailability [1]: 11%
- Cmax [2]: 70.9 µM
- Cmax [3]: 6.9 µM
- EC50 [4]: 1.4 µM
- AUC [6]: 16800 ng·h/mL
- half-life [7]: 4.5 h
- Efficacy [8]: 98%
- Efficacy [10]: 62%
- AUC [11]: 35700 ng·h/mL
- clearance [12]: 2.26 mL/min/kg
- Vd [13]: 0.44 L/kg
- EC50 [15]: 0.076 µM
SMILES: COc1cccc(C2SC(c3ccc(F)cc3)=NN2C(=O)c2c(F)cc(F)cc2F)c1OC (stereo unspecified)
- Activity (THP-1 [5]): 53%
- Activity (THP-1 [9]): 42%
- Activity (Liver [14]): inactive
- Activity (Liver [16]): inactive
